Measurements published in the array DNA melting data of Ke et al. (doi:10.1101/2024.01.08.574731).

Experiments:
[1] = folding enthalpy; higher = less favourable; fluorescence melt of hairpins on a sequencing array, two-state fit; details: sodium 0.088 M
Procedure, shortened: (§1)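 Melting temperature and folding enthalpy were derived from bootstrapped two-state fits. The fitted temperatures were raised by 9.35 °C to agree with UV melts, and four replicates were combined by inverse variance. The underlying data were Cy3 fluorescence images of library hairpins, with annealed Cy3 and quencher oligos, on a sequenced MiSeq flow cell in 50 mM Na-HEPES pH 8.0, 25 mM NaCl, taken in 2.5 °C steps up to 60 °C, normalised to pre-quench Cy3 and to control constructs.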

[2] = melting temperature; fluorescence melt of hairpins on a sequencing array, two-state fit, raised by 9.35 °C to match UV melts; details: sodium 0.088 M
Procedure, shortened: as §1

Row | Sequence | folding enthalpy [1] [kcal/mol] | Tm [2] [°C]
1 | GGAAAACGAAAGTTGTCC (((.(((....))).))) | -26.1 | 44.6
2 | GTAGCGGGAAACTGCTAC (((((.(....).))))) | -37.1 | 53.6
3 | GATCACTCCTGTGATC ((((((....)))))) | -33.9 | 59.7
4 | GGTACAGGAAACCGTACC (((((.(....).))))) | -33 | 47.1
5 | GTCGATCGAAAGATGAC (((.(((....)))))) | -26.9 | 43.7
6 | GTACGGCCGAAAGGCTAC (((..(((....)))))) | -7.78 | 28.7
7 | GCCTAACGAAAGTTGGC (((.(((....)))))) | -31.3 | 53.7
8 | GGTACCGGAAACGGTATC (.(((((....))))).) | -23.9 | 51.6
9 | GTGAAAGGAAACTTTCAC (((((((....))))))) | -50.6 | 54.1
10 | GAGGTGGGAAACCATCTC (((.(((....))).))) | -31.3 | 47.7
11 | GCATTTACGAAAGTATGC (((..(((....)))))) | -22.2 | 38
12 | GGTCCCGGAAACAGGACC (((((.(....).))))) | -28.6 | 49.7
13 | GCGTATGGAAACATGTGC ((..(((....)))..)) | -11.6 | 38.8
14 | GATCTCACCTGAGATC ((((((....)))))) | -44.1 | 53.5
15 | GATCTTAGCGAAGATC ((((((....)))))) | -31.2 | 43.4
16 | GGGAACCCGAAAGGGCCC (((..(((....)))))) | -15.4 | 45.9
17 | GCGACTGGAAACAGTCAC (.(((((....))))).) | -14.4 | 48.2
18 | GCTGCGCCGAAAGGCAGC (((..(((....)))))) | -11.5 | 61.1
19 | GCGGTATACCGC ((((....)))) | -27.4 | 60.7
20 | GTATATCCGAAAGGATAC (((..(((....)))))) | -12.4 | 34.7
21 | GTGTCCGAAAGGAGACAC ((((((....)))..))) | -21.7 | 50.7
22 | GGTGACGGAAACGTTGCC ((..(((....)))..)) | -34.3 | 48.1
23 | GTCACTACGAAAGTAGAC (((..(((....)))))) | -10.2 | 28.3

Row | Sequence | folding enthalpy [1] [kcal/mol] | Tm [2] [°C]
24 | GGATGGACGAAAGTCTCC (((..(((....)))))) | -13.6 | 32.5
25 | GCCTTGGCGAAAGCCGGC (((..(((....)))))) | -12.9 | 56.9
26 | GGCCGCGGAAACGCAGCC (((.(((....))).))) | -38.1 | 61.3
27 | GGCCGACGAAAGTCAGCC (((.(((....))).))) | -35.5 | 59.4
28 | GATCGTAAGAACGATC ((((((....)))))) | -35.1 | 50.5
29 | GCTTTATCGAAAGATAGC (((..(((....)))))) | -12.2 | 31.6
30 | GGCGGCGAAAGCCACGCC ((((((....)))..))) | -17.1 | 63.6
31 | GTGACGGGAAACCGTCGC (.(((((....))))).) | -24.8 | 62.6
32 | TTGTCGAAAGACAA (((((....))))) | -18.1 | 55
33 | GTCTCCGAAAGGAGCGAC ((((((....)))..))) | -16.1 | 53.9
34 | GATCCCTTGAGGGATC ((((((....)))))) | -42.9 | 62.4
35 | GATCCCACGCGGGATC ((((((....)))))) | -30.7 | 63.3
36 | GTTCGGGGAAACCCGGAC ((.((((....)))).)) | -42.2 | 54.9
37 | GGTTAACCGAAAGGTACC (((..(((....)))))) | -17.4 | 38
38 | GGGAAGGGAAACCTTTCC ((.((((....)))).)) | -24.4 | 45.7
39 | GATCCAGCTTTGGATC ((((((....)))))) | -32.1 | 51.5
40 | GGCTCCGAAAGGACTGCC ((((((....)))..))) | -19.1 | 47.6
41 | GCATGAGCGAAAGCTTGC (((..(((....)))))) | -14.1 | 45.6
42 | GCTGTGAAAACAGC (((((....))))) | -30.2 | 63.3
43 | GCAATCCGAAAGGAGTGC (((.(((....))).))) | -48 | 61.1
44 | GATCTCTCGGAGATC ((((((...)))))) | -37.1 | 55.6
45 | GCCTTCGAAAGAAGCGGC ((((((....)))..))) | -18.1 | 47.2
46 | GAATCCGAAAGGAGCTTC ((((((....)))..))) | -23.6 | 41.6

Row | Sequence | folding enthalpy [1] [kcal/mol] | Tm [2] [°C]
47 | GATCGAGTATTCGATC ((((((....)))))) | -40 | 59.2
48 | GCGTACGAACGC ((((....)))) | -23.9 | 51.5
49 | GATCAAGAGATTGATC ((((((....)))))) | -29.5 | 41.8
50 | GATCTTAAGAAAGATC ((((((....)))))) | -22.1 | 36
51 | GGTGTACGAAAGTAAACC (((.(((....))).))) | -24.9 | 48.6
52 | GGGGTCGAAAGACTTCCC ((((((....)))..))) | -15.6 | 39
53 | GATCTTTTTGAAGATC ((((((....)))))) | -34.5 | 46.1
54 | GATCATGTAGATGATC ((((((....)))))) | -38.9 | 51
55 | GTCAAAGGAAACCTTGAC (((((.(....).))))) | -26.9 | 38.2
56 | CGTCCCGGAAACGGAACG (((.(((....))).))) | -26.3 | 47.5
57 | GGTAACGAAAGTTACC ((((((....)))))) | -34.7 | 64.1
58 | GTCGGTGGAAACACCGGC (.(((((....))))).) | -23.8 | 63.2
59 | GCCTTCGAAAGAAAGGC ((((((....))).))) | -30.3 | 54
60 | GTGGGCGCGAAAGCGCAC (((..(((....)))))) | -16.4 | 67.9
61 | GATCCTCGTCAGGATC ((((((....)))))) | -25.1 | 50.8
62 | GTTGATGGAAACATTGAC ((..(((....)))..)) | -13.7 | 29.5
63 | GCCGCCGAAAGGCCAGGC ((((((....)))..))) | -20.4 | 56.1
64 | GGTATCGGAAACGATACC (((((((....))))))) | -48.7 | 64
65 | GATCAAAAAGTTGATC ((((((....)))))) | -14.1 | 33
66 | GAGTTGGGAAACCAGCTC (((.(((....))).))) | -34.7 | 48.9
67 | GATAAAGGAAACTTTGTC ((.((((....)))).)) | -14.1 | 32.2
68 | GTCGCAACGAAAGTTGAC (((..(((....)))))) | -12.1 | 29.4
69 | GCCGTCGAAAGACAGGGC ((((((....)))..))) | -38.8 | 54.4

Row | Sequence | folding enthalpy [1] [kcal/mol] | Tm [2] [°C]
70 | GGGCGTACGAAAGTACCC (((..(((....)))))) | -17.4 | 50.2
71 | GTGAAGCGAAAGCTGCAC (((.(((....))).))) | -35 | 61
72 | GAGATCGCGAAAGCGCTC (((..(((....)))))) | -8.57 | 33.6
73 | GCCTATTCGAAAGAAGGC (((..(((....)))))) | -20.6 | 38.2
74 | GATCCCGGCGGGATC ((((((...)))))) | -36.5 | 68.2
75 | GCCTTTGGAAACAAAGAC (.(((((....))))).) | -21.9 | 34.7
76 | GATCGGTGTGCCGATC ((((((....)))))) | -33.2 | 64.8
77 | GCGGCGTCGAAAGACCGC (((..(((....)))))) | -27.5 | 54.6
78 | GTTAGTCGAAAGACCAAC (((.(((....))).))) | -19.1 | 37
79 | GCTAGCCGAAAGGCCAGC (((.(((....))).))) | -20.8 | 54.3
80 | GGTAAGGGAAACCTTATC (.(((((....))))).) | -25.6 | 38.1
81 | GCTCTCCGAAAGGACAGC (((.(((....))).))) | -25.9 | 41.3
82 | GCGCCGGGAAACCGACGC (((.(((....))).))) | -46.8 | 60.9
83 | GGCTACGAAAGTACTGCC ((((((....)))..))) | -22.7 | 39.6
84 | GATCGGTGCGCCGATC ((((((....)))))) | -36.9 | 66.9
85 | GCGAACATTCGC ((((....)))) | -21.4 | 48.2
86 | GTACCCGAAAGGGGATAC ((((((....)))..))) | -11.9 | 41.9
87 | CGCCTCCGGAAACGGGCG (((..(((....)))))) | -25.6 | 48.1
88 | GTAGTGGAAACACTAC ((((((....)))))) | -45.9 | 53.4
89 | GCGGCTATCCGC ((((....)))) | -20.1 | 61.2
90 | GAACTGGGAAACTAGTTC (((((.(....).))))) | -37.9 | 42.4
91 | GAACTCGGAAACAAGTTC (((((.(....).))))) | -22.7 | 34
92 | GCGAATGAAAATTCGC ((((((....)))))) | -36.3 | 65
